ERAP1 HTS inh: inhibitors of human ERAP1 aminopeptidase; recombinant ERAP1, Leu-AMC fluorescence, 60 min; hit rate 0.15% among 340,000; inhibition, % at 10.7 µM; Q9NZ08;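 active means mean replicate inhibition of at least 30%, or all replicates individually reaching that 30% level; inactive means mean below 30% and not every replicate reaching it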;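 further: 0% = neutral control wells and 100% = L-leucinethiol positive control wells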
E-sel inducer: induces E-selectin expression in human endothelial cells; P16581; HUVEC E-selectin immunofluorescence imaging; normalized: neutral wells 0, TNF-alpha wells 100; activation, % at 7.58 µM; hit rate 0.37% among 260,000; AID 686992;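 active means mean E-selectin-positive cell signal at least 10% of the positive control, reached in at least 60% of replicates, without over 20% cell loss; inconclusive means no rule given, readout overlaps actives, possibly toxicity-flagged; inactive means the rest, including those meeting only one limit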
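Test system: HUVEC; input: 3,000 HUVEC/well; measured by: immunofluorescence imaging; read-out: % PE-positive cells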
FGF22 binding: FGF22 (human) thermal shift binding. Q9HCT0. recombinant FGF22 thermal shift, SYPRO orange fluorescence; percent of sucrose octasulfate shift, DMSO zero. activity (Tm shift, normalised), % at 9.99 µM. hit rate 1.5% among 340,000. AID 651658;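 active means mean Tm shift, scaled 0 neutral to 100 positive control, at about 1.3% or above, every replicate too, limit read from the data; inconclusive means no clear call, values can overlap the other calls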
Target sequence (Q9HCT0 whole entry, looked up): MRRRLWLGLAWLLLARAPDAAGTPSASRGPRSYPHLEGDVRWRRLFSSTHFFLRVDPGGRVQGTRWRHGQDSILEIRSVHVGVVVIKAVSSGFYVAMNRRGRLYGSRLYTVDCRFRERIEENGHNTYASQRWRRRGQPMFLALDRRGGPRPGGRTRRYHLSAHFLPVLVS
CFTR F508del cor: correctors of CFTR F508del function in bronchial epithelial cells; CFBE cells, YFP halide quenching; stimulated with forskolin plus potentiator P3; % fluorescence drop versus neutral controls; activity (quench increase), % at 7.58 µM; hit rate 0.36% among 350,000; AID 720511;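 active means mean added fluorescence quench of at least 8% versus neutral control, with both replicates also reaching 8%; inconclusive means only one of the mean or replicate conditions met; inactive means mean below 8% and not both replicates reaching 8%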;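 further: cells transiently co-express mutant CFTR-F508del with the halide-sensitive YFP; corrector assay measuring rescue of mutant channel to the surface after 24 h compound exposure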
DENV2 CPE rescue: DENV2-induced cell death inhibition | DENV2-infected cells, cytopathic effect rescue, plate reader | hit rate 1.7% among 350,000 | CPE inhibition, % at 9.99 µM; in the data active means CPE inhibition above about 20%, passing the limit was not always enough; inconclusive means no clear call, values can overlap the other calls; tested in BHK-21 cells;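 further: 0% = median of neutral control wells and 100% = median of positive control wells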
An asterisk follows results filed as active; u = inconclusive; x = no result shown; ! = not confirmed by another sample. In the library only some 3.7% were active in any assay of this set; here they are far more common.

SMILES | ERAP1 HTS inh | E-sel inducer | FGF22 binding | CFTR F508del cor | DENV2 CPE rescue
CC[C@@]1(C(=O)OC)N[C@H](CN(C)C(=O)c2ccc(F)cc2)[C@@H]2C(=O)N(C)C(=O)[C@@H]21 | -5.1 | -0.2 | 0.6 | -1.2 | 16.0
Cc1cccc(-c2ccc([C@H]3[C@@H](CO)N4C(=O)CN(S(=O)(=O)c5cccc(F)c5)C[C@@H]34)cc2)c1 | -2.7 | -0.5 | -0.5 | 4.3 | u
COC(=O)N1C(=O)[C@](c2ccsc2)(C(C)C)N1C(=O)OC | -3.7 | -0.1 | 0.0 | -0.3 | 47.8*
CCS(=O)(=O)N1CCC2(CC1)CN(C(=O)CN1CCOCC1)[C@@H](CO)c1c2c2ccc(OC)cc2n1C | x | 0.2 | x | -2.1 | 16.2
O=c1c2ccccc2nc2c3ccccc3c(NCc3ccccn3)nn12 | -1.2 | -0.2 | 0.0 | -0.5 | 2.2
CC(=O)NS(=O)(=O)c1ccc(NC(=O)c2ccc(-n3nc(C)cc3C)cc2)cc1 | -3.3 | -0.9 | 43.1* | 2.2 | 3.0
O=C(c1cc(=O)[nH]c2ccccc12)N1CCN(c2ccc([N+](=O)[O-])cc2)CC1 | x | 33.4* | 0.0 | -2.9 | 2.8
C[C@@H]1CCCCO[C@@H](CN(C)C(=O)Nc2ccc(C(F)(F)F)cc2)[C@H](C)CN([C@@H](C)CO)C(=O)c2cc(NC(=O)c3ccncc3)ccc2O1 | -1.4 | -0.1 | 0.1 | 0.2 | 75.9*
CCN1C(=O)C(=O)c2cc(C)ccc21 | -0.2 | -0.1 | 0.2 | 2.8 | -11.9
COc1ccc2c3c(n(C)c2c1)[C@H](CO)N(C(=O)Nc1ccccc1F)CC31CN(C)C1 | x | 0.0 | 0.1 | -0.2 | 86.0*
CCCN(C)C[C@@H]1Oc2cc(-c3ccncc3)ccc2S(=O)(=O)N([C@@H](C)CO)C[C@@H]1C | 5.4 | -0.1 | -0.5 | -1.7 | -4.2
COc1ccccc1S(=O)(=O)N[C@@H]1CC[C@@H](CCNC(=O)C2CCCC2)O[C@@H]1CO | 3.6 | -0.1 | -0.8 | -0.8 | 20.1*
Fc1cccc(NC(=S)N2CCN(c3ccccn3)CC2)c1 | 0.7 | -0.1 | 0.1 | -2.7 | 1.9
CC[N+]1=C(C)C(C)(C)c2cc(C)ccc21 | 13.7 | 169.1* | 42.4 | -19.1 | 1.4
CCC(=O)OCC(=O)Nc1ncc(C(F)(F)F)cc1Cl | 2.6 | -1.4 | 0.0 | -1.0 | 1.7
CCC(=O)N[C@H]1C=C[C@H](CC(=O)NCCN2CCCCC2)O[C@@H]1CO | 0.5 | -0.1 | -0.2 | 1.2 | 0.0
CCCCCC(=O)NC1CCCCN(C)C1=O (configuration not stated) | 1.0 | -0.1 | 0.0 | 1.7 | 75.5*
COC(=O)[C@]1(CCC(=O)OC(C)(C)C)N=C(c2ccc(OCCCO)cc2)O[C@@H]1c1ccccc1 | 0.4 | x | -0.9 | 2.0 | -7.6
Cc1ccc([C@H]2C[C@H](O)[C@@H](n3cc(-c4ccc(F)cc4)nn3)CN2C(=O)c2cccs2)cc1 | 1.6 | x | -0.4 | -0.7 | -1.9
C[C@H]1CN([C@@H](C)CO)C(=O)c2cc(NC(=O)Nc3ccc(F)cc3)ccc2O[C@H]1CN(C)S(=O)(=O)c1cccs1 | 0.5 | 26.5* | -0.4 | -2.5 | 9.3
Cc1cc(Br)cc(/C=N/NC(=O)c2ccc3c(c2)OCO3)c1O | -1.2 | 2.8 | 0.0 | 9.3* | 13.6
COCCN(C[C@H]1[C@H](c2ccccc2)[C@H](CO)N1C(C)=O)C(=O)c1ccncc1 | -3.0 | 0.1 | 0.0 | -2.2 | 25.3*
Cc1ccc(S(=O)(=O)N[C@@H]2CC[C@H](CCn3cc(C4(O)CCCC4)nn3)O[C@@H]2CO)cc1 | -0.8 | -0.4 | 0.1 | -0.7 | 4.5
COCc1cc(SC2CCCCC2)nc(C)n1 | -1.0 | x | 43.2* | 0.3 | -0.5
Cc1ccc(S(=O)(=O)Nc2cccc3c2O[C@@H](CN(C)C(=O)Nc2ccc4c(c2)OCO4)[C@@H](C)CN([C@H](C)CO)C3=O)cc1 | 0.4 | -0.3 | -1.2 | -2.2 | 22.2*
SMILES | ERAP1 HTS inh | E-sel inducer | FGF22 binding | CFTR F508del cor | DENV2 CPE rescue
COc1ccc(CC2(CO)CCN(Cc3ccc4nsnc4c3)CC2)cc1 | -1.6 | x | 43.5* | -1.4 | 3.6
Cc1nc(C)c(CC(=O)N/N=C/c2ccc(O)cc2)c(=O)[nH]1 | 1.4 | x | 0.1 | 0.8 | 31.3*
O=C1OCC2=C1C(c1ccc3c(c1)OCO3)c1cc3c(cc1O2)OCO3 (configuration not stated) | 0.0 | 1.2 | -0.2 | 9.8* | 5.1
Cc1noc(C)c1S(=O)(=O)Nc1cccc2c1O[C@@H](CN(C)Cc1ccc(C(=O)O)cc1)[C@@H](C)CN([C@H](C)CO)C2=O | -0.9 | -1.8 | -0.3 | -4.8 | -13.2
CC1CCCCN1C(=O)COC(=O)Cc1c[nH]c2ccccc12 (configuration not stated) | 3.4 | -0.3 | 43.1* | 0.2 | 0.0
CC(C)C#Cc1ccc2c(c1)O[C@@H](CN(C)C(=O)CN(C)C)[C@@H](C)CN([C@@H](C)CO)S2(=O)=O | 2.3 | 0.2 | -0.6 | 0.4 | 30.7*
CC1COCC(C)N1C1=C(Cl)C(=O)c2ccccc2C1=O (configuration not stated) | 4.1 | -0.4 | 0.4 | -2.5 | 7.6
COCCOC(=O)N1C(=O)[C@@]2(c3cc(C#CC4=CCCCC4)ccc31)[C@H](C(=O)NC[C@H](O)c1ccccc1)[C@H]1C(=O)O[C@H](c3ccccc3)[C@H](c3ccccc3)N1[C@@H]2c1ccc(O)cc1 | -3.0 | x | 0.1 | -2.0 | -6.4
C[C@@H]1CCCCO[C@H](CN(C)C(=O)C2CCCCC2)[C@H](C)CN([C@H](C)CO)C(=O)c2cc(NC(=O)NC3CCCCC3)ccc2O1 | -5.9 | x | -0.8 | 0.3 | -5.3
C[C@@H]1CN([C@H](C)CO)C(=O)Cc2cc(NC(=O)Nc3ccc(F)cc3)ccc2O[C@H]1CN(C)C(=O)Nc1ccccc1 | 1.1 | x | -0.5 | 1.5 | 2.9
Cc1ccc(S(=O)(=O)N2[C@@H](c3ccc(C#N)cc3)C(C(=O)O)=C[C@H]2CC2CCCC2)cc1 | 13.1 | 1.4 | 1.4* | -4.0 | u
O=C(COC(=O)c1cccs1)NCc1ccccc1 | 0.5 | x | x | x | x
O=C(Nc1cccc(C2=NCCN2)c1)Nc1cccc(C2=NCCN2)c1 | -10.7 | 0.5 | 0.0 | 8.3* | 2.6
COc1cc(-c2noc(C)c2/C=C/c2ccc(C(=O)O)cc2)cc(OC)c1OC | 41.9* | 0.2 | 0.0 | -4.5 | x
C/C=C/c1ccc([C@@H]2[C@H](CO)N(C(=O)CC)[C@H]2CNC(=O)CC2CC2)cc1 | x | 0.0 | x | 1.3 | x
CC(=O)Nc1cccc(NC(=O)CN2c3cccc4cccc(c34)S2(=O)=O)c1 | 2.4 | -0.1 | -0.1 | 24.4* | 7.6
CCCCC[C@H]1CN(CCc2ccccc2)C(=O)[C@@H]1CC(=O)NCc1ccc(OC)cc1 | 3.8 | x | -0.3 | 2.4 | 24.0*
C[C@H]1CCCCO[C@H](CN(C)C(=O)Nc2ccc(C(F)(F)F)cc2)[C@@H](C)CN([C@@H](C)CO)C(=O)c2cc(NC(=O)c3ccncc3)ccc2O1 | 0.0 | -0.2 | x | -1.7 | -1.2

Compound activity (PubChem)
